Source: PubChem BioAssay
Sampled rows, rich in hits. Any-hit rate of the full collection: about 9.6%.
bCat KO growth = beta-catenin-lacking colon tumor cell growth suppression | viability, % at 10 µM | hit rate 1.5% among 140,000 | HCT116 beta-catenin knockout viability, CellTiter-Glo, 60 h; active compounds read low;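 active = viability at or under a set limit, the compound median less 4 SD, cut at about 6% in these data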
HCT116 PTEN-null = PTEN-deleted cell growth suppression; HCT116 PTEN-null viability, CellTiter-Glo, 60 h; active compounds read low; viability, % at 10 µM; hit rate 1.2% among 140,000;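 active = viability at or below a set limit, 4 SD under the median of all tested compounds, cut at about 3.7% in these data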;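 also: PTEN knockout HCT116 line with beta catenin targeted HCT116 as companion control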
TNAP inh noacc = TNAP (human) inhibition, acceptor-free conditions; P05186; purified TNAP, CDP-star luminescence, 30 min; inhibition, % at 20 µM; hit rate 0.26% among 200,000;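 active = tissue-nonspecific alkaline phosphatase inhibition above about 50% at 20 µM in the single-dose screen, limit read from the data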
Target sequence (P05186 whole entry, looked up): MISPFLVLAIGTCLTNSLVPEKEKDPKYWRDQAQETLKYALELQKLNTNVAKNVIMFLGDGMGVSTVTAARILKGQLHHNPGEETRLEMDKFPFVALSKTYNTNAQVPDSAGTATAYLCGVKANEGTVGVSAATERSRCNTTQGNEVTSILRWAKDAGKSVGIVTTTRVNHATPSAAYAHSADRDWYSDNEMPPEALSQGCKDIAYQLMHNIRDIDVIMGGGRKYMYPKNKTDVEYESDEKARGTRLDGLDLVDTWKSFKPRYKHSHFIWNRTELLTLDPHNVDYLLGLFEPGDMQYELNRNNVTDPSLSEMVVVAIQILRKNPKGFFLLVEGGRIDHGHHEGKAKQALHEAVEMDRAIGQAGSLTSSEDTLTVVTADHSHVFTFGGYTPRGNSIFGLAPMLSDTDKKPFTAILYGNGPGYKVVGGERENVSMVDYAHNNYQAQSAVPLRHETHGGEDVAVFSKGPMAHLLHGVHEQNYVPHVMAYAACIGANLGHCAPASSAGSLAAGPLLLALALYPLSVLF
TNAP inh hi DEA = TNAP (human) inhibition, high acceptor; P05186; purified TNAP, CDP-star luminescence, 1 M DEA; inhibition, % at 20 µM; hit rate 0.03% among 200,000; AID 1135;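 active = over 50% inhibition of tissue-nonspecific alkaline phosphatase at 20 µM in the single-dose screen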
Lmaj promast = Leishmania major promastigote growth inhibition. Leishmania major promastigotes, resazurin fluorescence viability. inhibition, % at 10 µM. hit rate 9% among 200,000; in the data active = inhibition above about 50%;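 also: promastigotes grown with compound for 44 hours at 28 °C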
TNAP act hi DEA = increases human TNAP activity under high phosphate acceptor concentration; P05186; purified TNAP, CDP-star luminescence, 1 M DEA, 30 min; active compounds read high; 0 = EDTA background, 1 = DMSO-only activity; 200,000 tested, under 10 active; activation factor at 20 µM;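 active = activation factor at least 2 at 20 µM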
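Dosing: 20 µM single point. System: human TNAP. Amount: TNAP 1/800 final. Incubation: 30 min, room temperature. Read-out: TNAP activation factor scaled between EDTA and DMSO control wells. Signal: luminescence from CDP-star hydrolysis. Medium: 1 M DEA, pH 9.8, Mg2+, Zn2+. Control set: EDTA negative control, DMSO positive control.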
Each line names hits and unclear results; the compound was inactive in the other large screens.

O=[N+]([O-])/C=C/c1cn(Cc2ccccc2)c2ccccc12	bCat KO growth 1.6, HCT116 PTEN-null 1.1, Lmaj promast 96
COc1cccc(OC)c1C(=O)NC(=S)Nc1cc(-c2nc3ccccc3[nH]2)ccc1Cl	Lmaj promast 81
O=C(Nc1ccc2oc(-c3cccc(F)c3)nc2c1)c1ccccc1F	HCT116 PTEN-null 2.4
O=C(c1cc2sccc2n1Cc1ccccc1)N1CCc2ccccc21	none
CCOc1ccc(S(=O)(=O)N2CCCCC2)c(C)c1C	Lmaj promast 82 (no result: bCat KO growth, HCT116 PTEN-null)
C=CCn1c(COc2ccc(Cl)cc2)nnc1SCc1ccc(C#N)cc1	Lmaj promast 57.7
CCC(C)c1ccccc1NC(=O)C(C)N(C)Cc1cccc(OC)c1 (stereo unspecified)	none (no result: bCat KO growth, HCT116 PTEN-null)
CC1=C(C(=O)OC(C)(C)C)C(c2cccs2)NC(=O)N1 (stereo unspecified)	Lmaj promast 69.1
FC(F)(F)c1cnc2c(-c3ccccc3)n[nH]c2c1	TNAP inh noacc 81 (no result: bCat KO growth, HCT116 PTEN-null)
Oc1ccccc1Nc1nc(NCc2ccccc2)c2ccccc2n1	Lmaj promast 100.4 (no result: bCat KO growth, HCT116 PTEN-null)
O=C1c2ccccc2C2=Nc3ccccc3SC(c3cccc(F)c3)C12 (stereo unspecified)	bCat KO growth 2.2, HCT116 PTEN-null 3.5, Lmaj promast 89
COc1ccc(/C=C/C(=O)NCCSCc2ccco2)cc1	none
COc1ccc(CCNC(=O)CCCn2c(SCC(N)=O)nc3cc4c(cc3c2=O)OCO4)cc1OC	none (no result: bCat KO growth, HCT116 PTEN-null)
CCN(CC)S(=O)(=O)c1cnccc1N1CCN(c2cccc(Cl)c2)CC1	Lmaj promast 100.3
Nc1cc(=O)[nH]c(SCc2ccc(Cl)cc2)n1	Lmaj promast 69
Cc1cccc(-c2nc3cc(NC(=O)C4CCCO4)ccc3o2)c1 (stereo unspecified)	Lmaj promast 75
O=C(c1ccco1)N1CCN(C(c2ccc(Cl)cc2)c2nnnn2CC2CCCO2)CC1 (stereo unspecified)	Lmaj promast 62.9
Cc1ccc(CC(=O)NCc2ccc(F)cc2)cc1	none (no result: bCat KO growth, HCT116 PTEN-null)
Cn1cc([N+](=O)[O-])c(C(=O)Nc2ccn(Cc3c(F)c(F)cc(F)c3F)n2)n1	bCat KO growth 3.0, HCT116 PTEN-null 3.1
O=C(NNS(=O)(=O)c1ccc(F)c(Cl)c1)c1cccc(S(=O)(=O)N2CCOCC2)c1	none
COc1ccccc1N1CCN(CCCC(=O)c2ccc(F)cc2)CC1	none
CCc1ccccc1NC(=O)/C(C#N)=C\c1ccc(Sc2ccccc2)o1	none
O=C(c1ccc2[nH]c3c(c2c1)CCCC3)N1CCN(c2ccc(F)cc2)CC1	Lmaj promast 60
COc1ccccc1/C=C/C1(C(=O)NC2CCCC2)CC(=O)N1c1ccc(C)cc1 (stereo unspecified)	none
O=C(O/N=C\c1ccc(N2CCCCC2)c([N+](=O)[O-])c1)c1ccc(Cl)cc1Cl	none
COc1ccc(/C=C/c2cc(-c3ccc(C)cc3)o[n+]2C)cc1	bCat KO growth 1.2, HCT116 PTEN-null 1.5, Lmaj promast 101
Clc1ccc2nc(NC3=NCN(CCN4CCOCC4)CN3)nc(-c3ccccc3)c2c1	none (no result: bCat KO growth, HCT116 PTEN-null, Lmaj promast)
CC(=O)NC1C(Oc2ccc3c(C)cc(=O)oc3c2)OC(COC(C)=O)C(OC(C)=O)C1OC(C)=O (stereo unspecified)	none (no result: bCat KO growth, HCT116 PTEN-null)
c1cncc(-c2nc(NCCCN3CCOCC3)c3c4c(sc3n2)CCC4)c1	Lmaj promast 68 (no result: bCat KO growth, HCT116 PTEN-null)
CCN1C(=O)C(C)S/C1=N\S(=O)(=O)c1ccc(F)cc1 (stereo unspecified)	none
C#CCOCCOCCOCCNc1nc(N2CCN(C(=O)[C@H]([C@@H](C)CC)n3cc([C@@H](N)CC(C)C)nn3)CC2)nc(N2CCN(C(=O)[C@H](CCCCN)n3cc([C@@H](N)CO)nn3)CC2)n1	none (no result: bCat KO growth, HCT116 PTEN-null)
CC(=O)c1ccc(OCC(O)CN2CC(C)OC(C)C2)cc1 (stereo unspecified)	none
COc1ccc(CCNC(=O)c2ccc(-c3ccc([N+](=O)[O-])cc3Cl)o2)cc1	none
COCCN(C(=O)CC1C(=O)NCCN1CC(c1ccccc1)c1ccccc1)C(C)C (stereo unspecified)	none (no result: bCat KO growth, HCT116 PTEN-null)
COC(=O)c1ccc(Nc2cc(C)nc(-c3ccccc3O)n2)cc1	none
O=C(NN1CCOCC1)c1cc(-c2ccc(Cl)c(Cl)c2)nc2ccccc12	none
COC(=O)C1C(=O)C2=C(CC1C)Nc1ccccc1NC2c1cccs1 (stereo unspecified)	none (no result: bCat KO growth, HCT116 PTEN-null)
Cc1cc(F)ccc1S(=O)(=O)N(C(=O)c1ccncc1)c1ccc(OC(=O)c2ccncc2)cc1	none (no result: bCat KO growth, HCT116 PTEN-null)
CCOc1cc(/C=N/NC(=O)CSc2nncn2C)ccc1OCc1cccc(C)c1	none
OCCC1CN(Cc2cn[nH]c2C2CCCCC2)CCN1C1CCCCC1 (stereo unspecified)	none (no result: bCat KO growth, HCT116 PTEN-null)
O=C(Nc1ccc2nc3n(c(=O)c2c1)CCCC3)c1ccccc1[N+](=O)[O-]	Lmaj promast 56.2
COc1ccc(/C=C2\SC(=S)N(CCCC(=O)Nc3ccccn3)C2=O)cc1OC	Lmaj promast 63.4
CCCCNCC(O)(c1ccc(Cl)cc1)c1ccc(Cl)cc1	Lmaj promast 90 (no result: bCat KO growth, HCT116 PTEN-null)
COC(=O)/C(=C\c1cc(OC)c(OC)c(OC)c1)c1nc2ccccc2[nH]1	Lmaj promast 99.5 (no result: bCat KO growth, HCT116 PTEN-null)
CCC(C)c1ccc(S(=O)(=O)N2CCN(C(C)CC(=O)O)CC2)cc1 (stereo unspecified)	none (no result: bCat KO growth, HCT116 PTEN-null)
Cc1ccc(NC(=O)COC(=O)C(CC(C)C)N2C(=O)C3CC=CCC3C2=O)c(C)c1 (stereo unspecified)	none
COc1ccc(NC(=O)COC(=O)/C=C/c2cnc3ccccc3n2)cc1	none (no result: bCat KO growth, HCT116 PTEN-null)
c1ccc2c(c1)oc1c(N3CCN(Cc4ccc5c(c4)OCO5)CC3)ncnc12	Lmaj promast 94
CCCCN(CCCC)CCNC(=O)CSCc1ccc(C)cc1	Lmaj promast 83 (no result: bCat KO growth, HCT116 PTEN-null)
O=C(CN(Cc1ccccc1)S(=O)(=O)c1ccc2c(c1)OCCO2)N/N=C/c1cccc(Br)c1	Lmaj promast 80
CN(Cc1ccccc1)c1ccc(C(=O)O)cc1[N+](=O)[O-]	none
CN1CCN(S(=O)(=O)c2cccc([N+](=O)[O-])c2)CC1	none (no result: bCat KO growth, HCT116 PTEN-null, TNAP inh noacc, TNAP inh hi DEA, TNAP act hi DEA)
Cc1ccc(S(=O)(=O)c2nnn3c2nc(N2CCCCC2)c2ccccc23)cc1	Lmaj promast 62
c1ccc(OCCOCCN2CCc3ccccc3C2)cc1	Lmaj promast 98
CCNCc1ccc(OCc2cccs2)c(OCC)c1	Lmaj promast 53.8 (no result: bCat KO growth, HCT116 PTEN-null)
C=CCN1C(=O)C(C)S/C1=N\S(=O)(=O)c1ccc(Cl)cc1 (stereo unspecified)	Lmaj promast 52
Clc1ccc(-c2nnc(COc3ncnc4ccccc34)o2)cc1	none (no result: bCat KO growth, HCT116 PTEN-null)
CC1CN(S(=O)(=O)c2cccc(-c3csc(-c4ccccc4)n3)c2)CC(C)O1 (stereo unspecified)	Lmaj promast 97
O=C(Nc1ccc(Cl)c(Cl)c1)N(CCCN1CCOCC1)Cc1cccs1	none
COC(=O)c1cc(=O)n(Cc2ccc3c(c2)OCO3)c(=Nc2ccc(F)cc2)s1	Lmaj promast 87
COc1ccc2[nH]c(=O)c(CN(C(=O)c3ccncc3)C(C)C)cc2c1	none
CCOC(=O)C(/C(C)=N/NC(=O)C1CC1c1ccccc1)C(C)C (stereo unspecified)	none
Cc1cc(C)c(OCCCCN(C)C)c(Br)c1	Lmaj promast 85 (no result: bCat KO growth, HCT116 PTEN-null)
O=C(CN1C(=O)/C(=C\c2cccc(F)c2)Oc2ccccc21)N1CCN(c2ccccn2)CC1	Lmaj promast 50
